Columns and labels:
Conditions in all cases: cattle
[1] = target: T1, cholesterol side-chain cleavage cytochrome P450 (mitochondrial) (Bos taurus, UniProt P00189); assay: Percent inhibition of cholesterol side-chain cleavage cytochrome P450 at 1 uM in bovine adrenocortical mitochondrial acetone powder preparations
T1 sequence (P00189 whole entry): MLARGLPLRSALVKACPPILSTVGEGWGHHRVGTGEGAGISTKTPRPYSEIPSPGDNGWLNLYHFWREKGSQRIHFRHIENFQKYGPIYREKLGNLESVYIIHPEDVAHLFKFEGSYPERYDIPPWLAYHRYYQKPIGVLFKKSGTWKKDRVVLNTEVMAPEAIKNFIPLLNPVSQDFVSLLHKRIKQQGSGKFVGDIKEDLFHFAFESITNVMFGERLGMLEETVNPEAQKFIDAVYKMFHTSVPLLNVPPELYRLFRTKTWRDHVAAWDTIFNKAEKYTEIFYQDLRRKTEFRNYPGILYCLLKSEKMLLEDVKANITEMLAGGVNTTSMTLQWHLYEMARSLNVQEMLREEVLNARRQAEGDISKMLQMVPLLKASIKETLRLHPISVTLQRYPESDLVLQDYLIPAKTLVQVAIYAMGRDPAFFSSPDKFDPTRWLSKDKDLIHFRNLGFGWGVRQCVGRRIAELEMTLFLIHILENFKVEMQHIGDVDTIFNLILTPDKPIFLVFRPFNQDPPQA
Method in brief: (§1)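 CSCC activity in adrenal preparations assayed by the previously reported method. Inhibitor tested at a final concentration of 100 μM or below. Isocaproic acid product volatilized in a heated vacuum desiccator and measured by liquid scintillation counting. Percent inhibition is taken from at least six data points across two separate experiments, with standard deviation from the mean.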

[2] = target: T1, cholesterol side-chain cleavage cytochrome P450 (mitochondrial); assay: Percent inhibition of cholesterol side-chain cleavage cytochrome P450 at 10 uM in bovine adrenocortical mitochondrial acetone powder preparations; method in brief: as §1
[3] = target: T1, cholesterol side-chain cleavage cytochrome P450 (mitochondrial); assay: Percent inhibition of cholesterol side-chain cleavage cytochrome P450 at 100 uM in bovine adrenocortical mitochondrial acetone powder preparations; method in brief: as §1

CC(C)CCNC(C)[C@H]1CC[C@H]2[C@@H]3CC=C4C[C@@H](O)CC[C@]4(C)[C@H]3CC[C@]12C (some centres undefined)
inhibition at 1 µM [1]: 10% | inhibition at 10 µM [2]: 75% | inhibition at 100 µM [3]: 93%

CO[C@H]1CCC2(C)C(CC[C@@H]3[C@@H]2CCC2(C)[C@@H](N(C)CCCC(C)C)CC[C@@H]32)C1 (some centres undefined)
inhibition at 100 µM [3]: 5%

CC(C)CCNC(C)[C@H]1CC[C@H]2[C@@H]3CCC4CC(=O)CC[C@]4(C)[C@H]3CC[C@]12C (some centres undefined)
inhibition at 100 µM [3]: 3%

CCC(C)CNC(C)[C@H]1CC[C@H]2[C@@H]3CC=C4C[C@@H](OC)CC[C@]4(C)[C@H]3CC[C@]12C (some centres undefined)
inhibition at 1 µM [1]: 12% | inhibition at 10 µM [2]: 89% | inhibition at 100 µM [3]: 100%

CO[C@H]1CC[C@@]2(C)C(CC[C@H]3[C@@H]4CC[C@H](C(C)NCCC(C)C)[C@@]4(C)CC[C@@H]32)C1 (some centres undefined)
inhibition at 100 µM [3]: 21%

CC(C)CCNC(C)[C@H]1CC[C@H]2[C@@H]3CCC4C[C@@H](O)CC[C@]4(C)[C@H]3CC[C@]12C (some centres undefined)
inhibition at 100 µM [3]: 28%

CO[C@H]1CC[C@@]2(C)C(=CC[C@H]3[C@@H]4CC[C@H](C(C)NCCC(C)C)[C@@]4(C)CC[C@@H]32)C1 (some centres undefined)
inhibition at 1 µM [1]: 14% | inhibition at 10 µM [2]: 86% | inhibition at 100 µM [3]: 99%

CO[C@H]1CCC2(C)C(=CCC3C2CCC2(C)C3CC[C@@H]2N(C)CCCC(C)C)C1 (some centres undefined)
inhibition at 10 µM [2]: 30% | inhibition at 100 µM [3]: 86%

CC(C)CCCN(C)[C@H]1CC[C@H]2[C@@H]3CCC4C[C@@H](O)CC[C@]4(C)[C@H]3CC[C@]12C (some centres undefined)
inhibition at 100 µM [3]: 26%

CO[C@@H]1CC[C@@]2(C)C(CC[C@H]3[C@@H]4CC[C@H](N(C)CCCC(C)C)[C@@]4(C)CC[C@@H]32)C1 (some centres undefined)
inhibition at 100 µM [3]: 3%

CC(C)CCCN(C)[C@H]1CCC2C3CC=C4C[C@@H](O)CCC4(C)C3CCC21C (some centres undefined)
inhibition at 10 µM [2]: 29% | inhibition at 100 µM [3]: 78%
